PMC5575935 (Journal of the American Chemical Society, 2017)
Changes are numbered by the printed parent chain. Blank lines part the entries; values can stand above or below the molecule they belong to.

Tests used:
MAP2K6 and other MAP2Ks = assay: LanthaScreen Eu binding assays on MAP2K family members; design: species or system human; conditions: LanthaScreen Eu assays and initial IDUP assay
[1] = biological target: T1, C38A point mutant of MAP2K6EE (Homo sapiens, UniProt P52564, C38A/S207E/T211E); assay: Z′-LYTE kinase activity after preincubation with EA and dialysis; type: biochemical; conditions: C38A MAP2K6EE preincubated with 100 µM EA, then dialyzed; vs DMSO
T1 sequence (P52564 1-334 C38A/S207E/T211E): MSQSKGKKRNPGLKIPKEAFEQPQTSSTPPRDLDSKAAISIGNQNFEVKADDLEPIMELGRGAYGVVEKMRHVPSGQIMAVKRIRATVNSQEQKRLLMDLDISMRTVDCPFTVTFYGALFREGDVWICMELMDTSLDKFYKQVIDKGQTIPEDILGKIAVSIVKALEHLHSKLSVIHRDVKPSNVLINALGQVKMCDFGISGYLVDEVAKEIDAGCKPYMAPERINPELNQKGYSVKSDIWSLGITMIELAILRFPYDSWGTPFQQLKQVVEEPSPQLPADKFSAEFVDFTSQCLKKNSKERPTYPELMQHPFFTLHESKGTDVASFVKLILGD
Method in brief: (§1)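 The kinase, either MAP2K6EE (S207E/T211E) or its C38A variant, was incubated with 100 µM test compound or DMSO. It was then dialyzed to remove free compound. Z′-LYTE kinase activity was measured as a function of kinase concentration.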

MAP2K6 [2] = biological target: T2, MAP2K6 (Homo sapiens, UniProt P52564); assay: IDUP library × library selection, enrichment of ligand:protein barcodes; type: binding
T2 sequence (P52564 1-334): T1 sequence (P52564 1-334 C38A/S207E/T211E) with A38C, E207S, E211T
Method in brief: (§2)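 Kinases were expressed as SNAP fusions by transient transfection of pDEST-SNAP-kinase vectors into HEK293T cells. Each unpurified lysate was labelled with a 31-nt benzylguanine-linked oligonucleotide carrying a unique 6-nt barcode and a common 3′ 8-nt hybridization region. The pooled protein library was combined with 2 pmol of an equimolar library of 136 DNA-linked compounds. IDUP primer extension followed, and extended products encoding protein:ligand pairs were PCR-amplified for barcode enrichment.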

[3] = biological target: T3, MAP2K6EE (constitutively active MAP2K6 mutant, S207E and T211E) (Homo sapiens, UniProt P52564, S207E/T211E); assay: Z′-LYTE kinase activity after preincubation with EA and dialysis; type: biochemical; conditions: MAP2K6EE incubated with 100 µM EA, then dialyzed into EA-free buffer; vs DMSO
T3 sequence (P52564 1-334 S207E/T211E): T1 sequence (P52564 1-334 C38A/S207E/T211E) with A38C
Method in brief: as §1

GSK3α [4] = biological target: T4, GSK3α (Homo sapiens, UniProt P49840); assay: IDUP library × library selection, enrichment of ligand:protein barcodes; type: binding
T4 sequence (P49840 whole entry): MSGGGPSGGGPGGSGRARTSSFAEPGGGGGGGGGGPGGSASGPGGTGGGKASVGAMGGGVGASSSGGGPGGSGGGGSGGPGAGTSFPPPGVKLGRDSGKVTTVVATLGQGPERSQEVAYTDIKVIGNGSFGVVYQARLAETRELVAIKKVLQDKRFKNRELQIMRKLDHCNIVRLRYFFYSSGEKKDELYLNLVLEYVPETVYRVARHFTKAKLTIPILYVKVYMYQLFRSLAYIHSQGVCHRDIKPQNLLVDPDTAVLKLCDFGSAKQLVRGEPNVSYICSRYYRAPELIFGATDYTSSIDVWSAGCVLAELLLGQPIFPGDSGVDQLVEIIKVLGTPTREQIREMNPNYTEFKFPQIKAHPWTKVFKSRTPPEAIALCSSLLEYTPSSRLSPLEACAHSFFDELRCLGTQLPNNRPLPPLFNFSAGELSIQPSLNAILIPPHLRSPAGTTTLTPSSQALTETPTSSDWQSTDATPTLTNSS
Method in brief: as §2

GSK3α [5] = biological target: T4, GSK3α; assay: Z′-LYTE kinase inhibition assay; type: biochemical; conditions: non-DNA tagged ligand
MAP2K6 [6] = biological target: T2, MAP2K6; assay: Z′-LYTE kinase inhibition assay; type: biochemical; conditions: nonelectrophilic analogs relative to EA

loss in inhibition potency [1]: ~ 3.3 fold | IDUP enrichment (MAP2K6 [2]): 4.7 fold | apparent loss of kinase activity [3]: 9 fold
Compound: C=C(CC)C(=O)c1ccc(OCC(=O)O)c(Cl)c1Cl [EA, ethacrynic acid]
affinity for MAP2K6 compared with other MAP2Ks (MAP2K6 and other MAP2Ks): higher affinity for MAP2K6 than other MAP2Ks

IDUP enrichment (GSK3α [4]): 4.7 fold | IC50 (GSK3α [5]): 115 nM
Compound: Cl.Cn1cc(C2=C(c3c4n(c5ccccc35)CCC(CN)C4)C(=O)NC2=O)c2ccccc21 (centres unmarked) [bisX, bisindolylmaleimide X]

fold weaker inhibition of MAP2K6 than EA (MAP2K6 [6]): > 30 fold
Compound: CCC(C)C(=O)c1ccc(OCC(=O)O)c(Cl)c1Cl (centres unmarked) [dihydro-ethacrynic acid]

fold weaker inhibition of MAP2K6 than EA (MAP2K6 [6]): > 30 fold
Compound: O=C(O)COc1ccc(C(=O)c2cccs2)c(Cl)c1Cl [tienilic acid]
